Screens from PubChem.
CHT inh – inhibits the human high affinity choline transporter; Q9GZV3; CHT-expressing cells, membrane potential dye, choline response; active compounds read low; B-score at 10 µM; hit rate 0.86% among 310,000; AID 488975;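 active = B-score over 3 SD under the library average, and starting fluorescence ratio not unusually high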;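 also: choline stimulus applied at its EC90 after an EC20 pre-addition; B-score computed on integrated fluorescence ratio after choline addition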
IMP-1 inh – inhibitors of Pseudomonas aeruginosa IMP-1 metallo-beta-lactamase. purified IMP-1, nitrocefin hydrolysis, epi-absorbance fluorescence. inhibition, % at 5.6 µM. hit rate 0.45% among 290,000. AID 1556;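 active = inhibition above the mean plus 3 SD of all compounds in the same screening run, cut at about 4.5% in these data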;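 also: 0% = IMP-1 with DMSO and 100% = DMSO wells lacking enzyme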
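Material – recombinant IMP-1 enzyme, purified · Amount – IMP-1 0.2 nM before substrate addition · Medium – HEPES buffer pH 7.1 with ZnSO4 and Brij 35 · Timing – 25 °C, 15 min preincubation, 25 min reaction · Measured by – plate fluorescence quenching by hydrolysis product, ex 480/em 530 nm · Read-out – percent enzyme inhibition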
ANO1 activ – mouse TMEM16A channel activation, primary screen; HEK293 TMEM16A/YFP-H148Q/I152L, iodide quench fluorescence; active compounds read low; hit rate 0.3% among 340,000; B-score at 10 µM;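 active = fluorescence-ratio B-score plate-corrected deviation score at least 3 library SD below zero, with starting fluorescence score within 5 deviations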;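 also: channel opened by trigger with iodide after compound preincubation; score built on the fluorescence ratio of max minus min over baseline; more negative score means more quench and so TMEM16A activation or potentiation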
Target sequence (Q8BHY3 whole entry, looked up): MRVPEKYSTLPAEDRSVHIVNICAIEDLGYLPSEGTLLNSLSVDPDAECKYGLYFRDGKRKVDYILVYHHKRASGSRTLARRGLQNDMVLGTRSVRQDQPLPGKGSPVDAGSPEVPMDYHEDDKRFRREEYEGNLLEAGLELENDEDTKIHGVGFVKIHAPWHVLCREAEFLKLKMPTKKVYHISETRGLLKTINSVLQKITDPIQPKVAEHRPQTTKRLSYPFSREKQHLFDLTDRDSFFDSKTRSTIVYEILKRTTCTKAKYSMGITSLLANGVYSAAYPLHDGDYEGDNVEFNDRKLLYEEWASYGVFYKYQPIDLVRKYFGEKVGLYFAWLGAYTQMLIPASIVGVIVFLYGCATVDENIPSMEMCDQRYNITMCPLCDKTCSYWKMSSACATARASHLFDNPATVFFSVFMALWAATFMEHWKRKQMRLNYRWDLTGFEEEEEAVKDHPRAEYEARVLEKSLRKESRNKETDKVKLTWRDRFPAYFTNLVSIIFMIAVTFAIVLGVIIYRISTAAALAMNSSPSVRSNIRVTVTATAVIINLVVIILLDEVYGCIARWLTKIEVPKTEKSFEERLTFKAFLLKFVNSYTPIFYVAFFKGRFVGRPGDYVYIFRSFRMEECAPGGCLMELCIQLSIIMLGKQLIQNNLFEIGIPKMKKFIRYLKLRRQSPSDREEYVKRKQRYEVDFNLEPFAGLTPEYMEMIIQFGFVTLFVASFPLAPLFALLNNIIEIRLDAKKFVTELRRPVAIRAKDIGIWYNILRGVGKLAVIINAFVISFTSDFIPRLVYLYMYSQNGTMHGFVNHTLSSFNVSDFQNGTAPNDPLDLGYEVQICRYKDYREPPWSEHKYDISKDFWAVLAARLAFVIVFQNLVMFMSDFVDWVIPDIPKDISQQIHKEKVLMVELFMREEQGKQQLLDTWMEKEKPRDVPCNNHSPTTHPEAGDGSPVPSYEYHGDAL
TMEM16A inh – mouse TMEM16A channel inhibition, primary screen; HEK293 TMEM16A/YFP iodide influx fluorescence, ionomycin; Q8BHY3; hit rate 1.2% among 310,000; AID 588511; normalized B-score (activity score, 25-100; higher = stronger inhibition) at 10 µM;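 active = ratio plate-corrected score three or more library SD toward inhibition, starting fluorescence score within five deviations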;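 also: score derived from kinetic fluorescence span divided by baseline fluorescence per well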
CHT allo act – allosteric activators of human choline transporter CHT; Q9GZV3; CHT-expressing cells, membrane potential dye, choline EC20; active compounds read high; LV-AA mutant CHT in HEK293 cells; B-score at 10 µM; hit rate 0.49% among 310,000; AID 488977;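 active = initial fluorescence not abnormally high and integrated response B-score, plate-corrected, over 3 SD above library mean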
VIM-2 inh – blocks Pseudomonas aeruginosa VIM-2 metallo-beta-lactamase; inhibition, % at 5.6 µM; hit rate 0.89% among 290,000; AID 1527; purified VIM-2, nitrocefin hydrolysis, epi-absorbance fluorescence;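 active = inhibition above the mean of all tested compounds plus 3 SD, cutoff set per screening run, cut at about 7.5% in these data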;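 also: red hydrolysis product quenches plate fluorescence so inhibitors raise well fluorescence; 0% = enzyme with DMSO and 100% = DMSO without enzyme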
CHT block conf – human CHT inhibition, confirmatory screen | shares compounds with CHT inh | CHT-expressing cells, choline membrane potential dye; LV-to-AA substituted CHT, HEK293 cells | CHT activity remaining % of control (active compounds read low), % at 10 µM | hit rate 70% among 2,400;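 active = choline transporter activity left, mean of duplicates at 10 µM, below buffer-only control mean minus 3 SD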;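 also: depolarization triggered by choline at its EC90 following an EC20 pre-addition; 0% = hemicholinium-3 full block and 100% = buffer-only control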
HEK293 MPD ctr – activity in parental HEK293 cells lacking CHT; shares compounds with CHT inh; membrane potential dye, choline response; active = decrease or increase beyond buffer ±3SD; membrane potential ratio readout (active if shifted either direction beyond buffer ±3SD; no single direction) at 10 µM; hit rate 4% among 2,400; AID 493222;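 also: parental cells lack the transporter so any hit is non-specific; ratio is peak minus trough fluorescence over baseline after EC90 choline challenge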
Active calls of the source: *. Rows were chosen to be rich in hits. Some 3.4% of all compounds tested hit in one or more screens of this group.

COc1ccc(OCC(O)Cn2c(=N)n(Cc3ccccc3)c3ccccc32)cc1 (configuration not stated) was read as CHT inh -5.3*, IMP-1 inh 1, ANO1 activ inactive, TMEM16A inh inactive, CHT allo act inactive, VIM-2 inh 2, CHT block conf 31%* and HEK293 MPD ctr inactive.
COc1cc2c(cc1OC)/C(=C/C(=O)c1ccccc1F)NCC2 was read as CHT inh -5.3*, IMP-1 inh -4, TMEM16A inh inactive, CHT allo act inactive, VIM-2 inh -1, CHT block conf 52%* and HEK293 MPD ctr inactive.
For COc1ccc(NC(=O)CCCCC(=O)Nc2ccc(OC)cc2OC)c(OC)c1 the results were CHT inh inactive, ANO1 activ inactive, TMEM16A inh inactive and CHT allo act inactive.
`O=C1/C(=C/C=C/c2ccccc2)Oc2c1ccc(O)c2CN1CCN(CCO)CC1` gave CHT inh inactive, IMP-1 inh -1, ANO1 activ inactive, TMEM16A inh inactive, CHT allo act inactive and VIM-2 inh -2.
`Cc1onc(-c2ccccc2)c1C(=O)NNC(=S)NC(=O)c1ccc(Br)cc1` gave CHT inh -6.2*, IMP-1 inh -4, ANO1 activ inactive, TMEM16A inh 100*, CHT allo act inactive, VIM-2 inh -2, CHT block conf 55%* and HEK293 MPD ctr inactive.
`S=c1[nH]c2cc(Cl)ccc2s1` gave CHT inh -5*, IMP-1 inh -3, ANO1 activ inactive, TMEM16A inh inactive, CHT allo act inactive, VIM-2 inh -6, CHT block conf 54%* and HEK293 MPD ctr inactive.
CC(=O)Nc1ccc(S(=O)(=O)NC(CC(=O)O)c2ccc(C)cc2)cc1 (configuration not stated) was read as CHT inh inactive, IMP-1 inh 0, ANO1 activ inactive, TMEM16A inh inactive, CHT allo act inactive and VIM-2 inh -1.
For Cc1ccc(C2=CC(=O)C[C@H](c3ccc(Cl)cc3)C2)cc1 the results were ANO1 activ inactive.
`CCOC(=O)C1CCN(Cc2c(O)c3ccccc3oc2=O)CC1` gave CHT inh -5.9*, IMP-1 inh -3, ANO1 activ inactive, TMEM16A inh inactive, CHT allo act inactive, VIM-2 inh -2, CHT block conf 65%* and HEK293 MPD ctr inactive.
For Cc1c(Cl)cccc1NCC(=O)NN=C1CCCC1 the results were CHT inh -5.1*, IMP-1 inh -2, ANO1 activ inactive, TMEM16A inh inactive, CHT allo act inactive, VIM-2 inh -3, CHT block conf 48%* and HEK293 MPD ctr inactive.
`COc1cc(NS(=O)(=O)c2ccc(NC(=O)c3ccc(Cl)cc3Cl)cc2)ncn1` gave CHT inh -9.3*, IMP-1 inh 0, ANO1 activ inactive, TMEM16A inh inactive, CHT allo act inactive, VIM-2 inh -1, CHT block conf 27%* and HEK293 MPD ctr inactive.
`CC1(C)Cc2ccccc2C(COc2ccccc2)=N1` gave CHT inh inactive, IMP-1 inh 0, ANO1 activ inactive, TMEM16A inh inactive, CHT allo act inactive and VIM-2 inh 2.
`CCOc1ccc(-c2c(C(=O)N/N=C/C3CC=CCC3)nnn2-c2nonc2N)cc1` (configuration not stated) gave CHT inh inactive, IMP-1 inh -2, ANO1 activ inactive, TMEM16A inh inactive, CHT allo act inactive and VIM-2 inh -3.
Screening CC(=O)c1ccc(Nc2nc(NCCO)nc(OC(C(F)(F)F)C(F)(F)F)n2)cc1 returned CHT inh -5.1*, IMP-1 inh -2, ANO1 activ inactive, TMEM16A inh inactive, CHT allo act inactive, VIM-2 inh -2, CHT block conf 66%* and HEK293 MPD ctr inactive.
CCCN(CC(=O)Nc1ccccc1OC)C(=O)CSC(=S)N1CCCC1 was read as ANO1 activ inactive.
`O=C(CCC(=O)N1CCN(c2ccccc2F)CC1)N1CCN(c2ccc(F)cc2)CC1` gave CHT inh -5.4*, IMP-1 inh -2, ANO1 activ inactive, TMEM16A inh inactive, CHT allo act inactive, VIM-2 inh -1, CHT block conf 69%* and HEK293 MPD ctr inactive.
Screening CCC(CC)c1nnc(NC(=O)c2cccc(S(=O)(=O)N3CCc4ccccc43)c2)s1 returned CHT inh inactive, IMP-1 inh -2, ANO1 activ inactive, TMEM16A inh inactive, CHT allo act inactive and VIM-2 inh -5.
CCCCCCc1cc2cc(S(=O)(=O)c3ccc(Cl)cc3)c(=O)oc2cc1O was read as CHT inh inactive, IMP-1 inh -5, ANO1 activ inactive, TMEM16A inh inactive, CHT allo act inactive and VIM-2 inh -3.
For CC(=O)Nc1c2c3c(cccc3n(C)c1=O)C(=O)c1ccccc1-2 the results were CHT inh -5.9*, IMP-1 inh -2, ANO1 activ inactive, TMEM16A inh inactive, CHT allo act inactive, VIM-2 inh 3, CHT block conf 45%* and HEK293 MPD ctr 2.4*.
`Cc1c(NC(=O)/C=C/c2cn(-c3ccccc3)nc2-c2ccccc2)c(=O)n(-c2ccccc2)n1C` gave CHT inh -5.7*, IMP-1 inh -2, ANO1 activ inactive, TMEM16A inh inactive, CHT allo act inactive, VIM-2 inh 1, CHT block conf 65%* and HEK293 MPD ctr inactive.
CC(C)(C)OC(=O)NC(CNCc1ccccc1)Cc1ccccc1 (configuration not stated) was read as CHT inh inactive, ANO1 activ inactive, TMEM16A inh inactive and CHT allo act inactive.
For Oc1ccccc1Nc1nc(NCc2ccco2)c2ccccc2n1 the results were CHT inh inactive, IMP-1 inh -2, ANO1 activ inactive, TMEM16A inh inactive, CHT allo act inactive and VIM-2 inh 0.
Screening O=S(=O)(c1ccc(Cl)c(NC(=S)N/N=C/c2ccc(O)cc2)c1)N1CCOCC1 returned CHT inh inactive, IMP-1 inh -4, ANO1 activ inactive, TMEM16A inh inactive, CHT allo act inactive and VIM-2 inh 3.
